In assay [1] the target is T1, Muscarinic acetylcholine receptor M5 (Homo sapiens, UniProt P08912).
T1 sequence (P08912 whole entry): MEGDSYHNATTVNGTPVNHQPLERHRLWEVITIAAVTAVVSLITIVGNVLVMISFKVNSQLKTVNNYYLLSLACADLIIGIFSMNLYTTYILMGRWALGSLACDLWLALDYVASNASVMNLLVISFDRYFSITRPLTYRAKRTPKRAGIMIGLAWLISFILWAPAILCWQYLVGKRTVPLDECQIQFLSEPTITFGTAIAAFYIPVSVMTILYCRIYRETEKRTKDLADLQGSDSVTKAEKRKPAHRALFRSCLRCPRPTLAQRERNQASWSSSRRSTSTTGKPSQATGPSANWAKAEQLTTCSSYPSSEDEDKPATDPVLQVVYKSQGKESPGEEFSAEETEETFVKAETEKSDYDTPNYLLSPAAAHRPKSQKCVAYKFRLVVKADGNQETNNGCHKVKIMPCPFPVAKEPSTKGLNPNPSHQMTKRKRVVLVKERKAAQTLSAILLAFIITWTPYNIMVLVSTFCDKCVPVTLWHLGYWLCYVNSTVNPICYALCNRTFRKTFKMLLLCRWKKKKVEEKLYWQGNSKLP
Nature of the assay: Inhibition of [3H]NMS binding to human cloned M5 receptor expressed in CHO cells. The format is cell-based. The procedure, abridged:
(§1)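 Competition against specific [3H]-NMS binding on membranes of CHO cells expressing cloned human receptor subtypes. Assay buffer 50 mM Tris-HCl, 10 mM MgCl2, 1 mM EDTA, pH 7.4, highest final concentration 10 µM.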

Assay [2] concerns the target T2, Muscarinic acetylcholine receptor M4 (Homo sapiens, UniProt P08173).
T2 sequence (P08173 whole entry): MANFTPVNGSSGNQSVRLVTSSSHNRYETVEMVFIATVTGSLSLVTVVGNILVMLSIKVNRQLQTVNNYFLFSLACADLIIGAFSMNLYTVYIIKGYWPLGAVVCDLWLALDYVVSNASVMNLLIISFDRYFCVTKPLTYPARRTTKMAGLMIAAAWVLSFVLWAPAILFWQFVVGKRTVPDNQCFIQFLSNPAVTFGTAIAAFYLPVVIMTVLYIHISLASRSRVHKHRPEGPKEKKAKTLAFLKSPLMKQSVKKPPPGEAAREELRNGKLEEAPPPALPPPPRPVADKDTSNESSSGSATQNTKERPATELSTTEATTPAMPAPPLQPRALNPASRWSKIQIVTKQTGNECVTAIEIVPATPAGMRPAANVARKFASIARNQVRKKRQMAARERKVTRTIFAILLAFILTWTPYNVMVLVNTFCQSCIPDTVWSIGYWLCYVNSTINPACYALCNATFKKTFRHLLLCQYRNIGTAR
Nature of the assay: Inhibition of [3H]NMS binding to human cloned M4 receptor expressed in CHO cells. Format: cell-based. In outline:
as §1

For assay [3], the target named is T3, Muscarinic acetylcholine receptor M1 (Homo sapiens, UniProt P11229).
T3 sequence (P11229 whole entry): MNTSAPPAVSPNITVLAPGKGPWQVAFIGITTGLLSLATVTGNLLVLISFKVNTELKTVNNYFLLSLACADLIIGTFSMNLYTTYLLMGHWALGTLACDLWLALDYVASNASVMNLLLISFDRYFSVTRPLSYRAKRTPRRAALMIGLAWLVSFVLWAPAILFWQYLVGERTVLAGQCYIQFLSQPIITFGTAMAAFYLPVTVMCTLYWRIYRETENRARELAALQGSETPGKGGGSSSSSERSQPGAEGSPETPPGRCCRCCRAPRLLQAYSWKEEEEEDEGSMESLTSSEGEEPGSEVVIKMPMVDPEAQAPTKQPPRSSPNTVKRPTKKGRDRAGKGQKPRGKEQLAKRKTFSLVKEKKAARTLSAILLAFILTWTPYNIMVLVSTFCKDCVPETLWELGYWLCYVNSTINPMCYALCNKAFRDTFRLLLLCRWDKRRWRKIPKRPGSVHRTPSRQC
Nature of the assay: Inhibition of [3H]NMS binding to human cloned M1 receptor expressed in CHO cells. Format: cell-based. In outline:
as §1

Assay [4] addresses T4, Muscarinic acetylcholine receptor M3 (Homo sapiens, UniProt P20309). Briefly: Inhibition of [3H]NMS binding to human cloned M3 receptor expressed in CHO cells. Format: cell-based. The procedure, abridged: as §1
Target sequence in this assay (P20309 whole entry): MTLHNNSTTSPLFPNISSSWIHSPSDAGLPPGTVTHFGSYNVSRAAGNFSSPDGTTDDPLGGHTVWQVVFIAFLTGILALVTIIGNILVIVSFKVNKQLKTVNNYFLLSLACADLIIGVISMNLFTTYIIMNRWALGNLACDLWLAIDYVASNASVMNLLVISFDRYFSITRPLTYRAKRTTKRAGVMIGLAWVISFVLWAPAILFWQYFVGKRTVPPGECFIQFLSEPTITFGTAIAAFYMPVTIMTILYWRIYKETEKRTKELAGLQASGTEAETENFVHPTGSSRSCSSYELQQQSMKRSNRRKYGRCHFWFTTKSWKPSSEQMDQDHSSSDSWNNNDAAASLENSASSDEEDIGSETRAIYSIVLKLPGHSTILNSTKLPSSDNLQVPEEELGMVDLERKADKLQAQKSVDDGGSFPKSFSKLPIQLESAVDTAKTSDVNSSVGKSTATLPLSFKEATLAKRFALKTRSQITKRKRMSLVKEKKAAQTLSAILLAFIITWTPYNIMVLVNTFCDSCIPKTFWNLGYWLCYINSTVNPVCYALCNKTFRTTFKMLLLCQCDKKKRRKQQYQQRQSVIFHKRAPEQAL
For assay [5], the target named is T5, Muscarinic acetylcholine receptor M2 (Rattus norvegicus, UniProt P10980).
T5 sequence (P10980 whole entry): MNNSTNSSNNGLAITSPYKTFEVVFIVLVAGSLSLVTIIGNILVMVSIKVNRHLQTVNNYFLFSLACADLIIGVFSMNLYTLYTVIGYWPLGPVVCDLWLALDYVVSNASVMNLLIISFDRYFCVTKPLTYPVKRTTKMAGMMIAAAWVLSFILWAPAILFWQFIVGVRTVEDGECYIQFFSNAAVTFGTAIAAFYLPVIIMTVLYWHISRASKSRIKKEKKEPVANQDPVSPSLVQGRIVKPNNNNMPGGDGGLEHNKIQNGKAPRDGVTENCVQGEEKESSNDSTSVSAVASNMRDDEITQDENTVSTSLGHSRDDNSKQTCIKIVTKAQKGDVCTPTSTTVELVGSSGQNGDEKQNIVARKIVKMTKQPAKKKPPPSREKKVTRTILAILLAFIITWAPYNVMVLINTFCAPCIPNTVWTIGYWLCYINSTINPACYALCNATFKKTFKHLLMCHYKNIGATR
Briefly: Antagonist activity at M2 receptor assessed as inhibition of carbachol-induced bradycardia in rat atria. The format is functional. Particulars: read-out: pA2 (converted). In outline: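 Isolated rat right atria, bradycardia evoked by carbachol, antagonist given at several doses. Four experiments per dose, reported as mean ± SEM. Potency obtained by Schild regression analysis.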

For assay [6], the target named is Muscarinic acetylcholine receptor M3 (Rattus norvegicus) (UniProt P08483). Nature of the assay: (§2) Antagonist activity at M3 receptor assessed as inhibition of carbachol-induced contraction of rat trachea. Format: functional. The procedure, abridged:
(§3)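 Contraction of isolated rat trachea evoked by carbachol, antagonist given at several doses. Four experiments per dose, reported as mean ± SEM. Schild regression analysis applied to the data.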

The target of assay [7] is Muscarinic acetylcholine receptor M3 (Rattus norvegicus, UniProt P08483). The description is as §2. The format is functional. Particulars: read-out: pA2 (converted). In outline:
as §3

In assay [8] the target is T4, Muscarinic acetylcholine receptor M3. Briefly: Inhibition of [3H]NMS binding to human cloned M3 receptor expressed in CHO cells at 1 uM. The format is cell-based.
Target sequence in this assay (P20309 whole entry, looked up): as the sequence (P20309 whole entry) above

Chain of Muscarinic acetylcholine receptor M3 (Rattus norvegicus, UniProt P08483) (P08483 whole entry): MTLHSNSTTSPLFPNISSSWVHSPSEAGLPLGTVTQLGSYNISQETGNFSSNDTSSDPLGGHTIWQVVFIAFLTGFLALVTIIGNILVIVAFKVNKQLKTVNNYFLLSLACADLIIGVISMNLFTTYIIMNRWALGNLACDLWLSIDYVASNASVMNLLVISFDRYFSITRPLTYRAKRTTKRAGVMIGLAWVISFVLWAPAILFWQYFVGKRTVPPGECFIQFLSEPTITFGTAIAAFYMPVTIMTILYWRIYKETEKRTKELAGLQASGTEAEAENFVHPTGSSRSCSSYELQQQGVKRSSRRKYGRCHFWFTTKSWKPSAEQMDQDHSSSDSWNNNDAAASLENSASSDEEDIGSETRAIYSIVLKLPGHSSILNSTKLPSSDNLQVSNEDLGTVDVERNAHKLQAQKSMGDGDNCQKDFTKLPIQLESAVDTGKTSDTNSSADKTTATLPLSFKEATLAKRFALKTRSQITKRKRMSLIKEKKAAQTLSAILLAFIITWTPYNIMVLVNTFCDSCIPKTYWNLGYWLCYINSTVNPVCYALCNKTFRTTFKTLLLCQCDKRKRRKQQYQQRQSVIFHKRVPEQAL
Chain of Muscarinic acetylcholine receptor M3 (Rattus norvegicus) (P08483 whole entry, looked up): as the sequence (P08483 whole entry) above

In the case of `O=C(NCC1CCNCC1)[C@H]1CCCN1C(=O)[C@@H]1C[C@@H](O)CN1C(=O)CC(c1ccc(Cl)cc1)(c1ccc(Cl)cc1)c1ccc(Cl)cc1`, the Ki (in general, the dissociation constant of the complex between target and ligand, obtained from inhibition or displacement) in assay [1] is 2500 nM; in assay [2], 53 nM; in assay [3] it was 93 nM; in assay [4], 0.39 nM.

Turning to `O=C(NCC1CCN(CC2CC2)CC1)[C@H]1CCCN1C(=O)[C@@H]1C[C@@H](O)CN1C(=O)CC(c1ccc(F)cc1)(c1ccc(F)cc1)c1ccc(F)cc1`, the Ki in assay [1] is 1600 nM; in assay [2], 20 nM; in assay [3], 65 nM; in assay [4] it was 0.17 nM.

In the case of `O=C(NC[C@@H]1CCCNC1)[C@H]1CCCN1C(=O)[C@@H]1C[C@@H](O)CN1C(=O)CC(c1ccc(F)cc1)(c1ccc(F)cc1)c1ccc(F)cc1`, the Ki in assay [1] was 1700 nM; in assay [2] it was 39 nM; in assay [3], 300 nM; in assay [4], 0.39 nM.

On to `O=C(NC[C@@H]1CCCNC1)[C@H]1CCCN1C(=O)[C@@H]1C[C@@H](O)CN1C(=O)CC(c1ccccc1)(c1ccccc1)c1ccccc1`, for which the Ki in assay [1] was over 5100 nM; in assay [2], 290 nM; in assay [3] it was over 2600 nM; in assay [4], 3.7 nM.

For `O=C(NCCC1CCNCC1)[C@H]1CCCN1C(=O)[C@@H]1C[C@@H](O)CN1C(=O)CC(c1ccc(F)cc1)(c1ccc(F)cc1)c1ccc(F)cc1`, the Ki in assay [1] came to 1700 nM; in assay [2] it was 29 nM; in assay [3], 300 nM; in assay [4], 0.48 nM.

`O=C(NCC1CCNCC1)[C@H]1CCCN1C(=O)[C@@H]1C[C@@H](O)CN1C(=O)CC(c1ccc(F)cc1)(c1ccc(F)cc1)c1ccc(F)cc1`: the Ki in assay [1] was found to be 3500 nM; in assay [2] it was 42 nM; in assay [3], 170 nM; in assay [4], 0.3 nM. For the same molecule, the Kb in assay [5] is 204 nM; in assay [7], 0.224 nM. In addition, the Activity entry in assay [6] is “Dose-dependent effect”.

In the case of `O=C(NCC1CCNCC1)[C@H]1CCCN1C(=O)[C@@H]1C[C@@H](O)CN1C(=O)CC(c1ccccc1)(c1ccccc1)c1ccccc1`, the Ki in assay [1] was over 5100 nM; in assay [2], 480 nM; in assay [3] it was 1800 nM; in assay [4], 4.2 nM.

`O=C(NCC1CCN(CC2CCCC2)CC1)[C@H]1CCCN1C(=O)[C@@H]1C[C@@H](O)CN1C(=O)CC(c1ccc(F)cc1)(c1ccc(F)cc1)c1ccc(F)cc1`: the Ki in assay [1] stood at 940 nM; in assay [2] it was 11 nM; in assay [3], 71 nM; in assay [4] it was 0.19 nM.

For `O=C(NC[C@H]1CCCNC1)[C@H]1CCCN1C(=O)[C@@H]1CCCN1C(=O)CC(c1ccccc1)(c1ccccc1)c1ccccc1`, the Ki in assay [1] was over 5000 nM; in assay [2], over 1700 nM; in assay [3], over 2500 nM; in assay [4], 99 nM. The inhibition (as a rule, the percentage by which the read-out fell short of the control) in assay [8] worked out at 74%.

`O=C(NCC1CCN(CC2CCC2)CC1)[C@H]1CCCN1C(=O)[C@@H]1C[C@@H](O)CN1C(=O)CC(c1ccc(F)cc1)(c1ccc(F)cc1)c1ccc(F)cc1`: the Ki in assay [1] worked out at 3100 nM; in assay [2] it was 31 nM; in assay [3], 220 nM; in assay [4] it was 0.53 nM.

Turning to `O=C(NCCC1CCNCC1)[C@H]1CCCN1C(=O)[C@@H]1C[C@@H](O)CN1C(=O)CC(c1ccc(Cl)cc1)(c1ccc(Cl)cc1)c1ccc(Cl)cc1`, the Ki in assay [1] was found to be 950 nM; in assay [2], 24 nM; in assay [3] it was 260 nM; in assay [4], 1.2 nM.

Take `O=C(NC[C@@H]1CCCNC1)[C@H]1CCCN1C(=O)[C@@H]1C[C@@H](O)CN1C(=O)CC(c1ccc(Cl)cc1)(c1ccc(Cl)cc1)c1ccc(Cl)cc1`: the Ki in assay [1] was determined as 2700 nM; in assay [2], 120 nM; in assay [3], 460 nM; in assay [4], 1.6 nM.

Regarding `CN1CCC(CNC(=O)[C@H]2CCCN2C(=O)[C@@H]2C[C@@H](O)CN2C(=O)CC(c2ccc(F)cc2)(c2ccc(F)cc2)c2ccc(F)cc2)CC1`, the Ki in assay [1] is 1600 nM; in assay [2] it was 41 nM; in assay [3], 270 nM; in assay [4], 0.51 nM.

In the case of `CC(C)NC(=O)[C@H]1CCCN1C(=O)[C@@H]1C[C@@H](O)CN1C(=O)CC(c1ccc(F)cc1)(c1ccc(F)cc1)c1ccc(F)cc1`, the Ki was over 5400 nM in assay [1], 180 nM in assay [2], 800 nM in assay [3] and 2.4 nM in assay [4].

With `O=C(NCCC1CCNCC1)[C@H]1CCCN1C(=O)[C@@H]1C[C@@H](O)CN1C(=O)CC(c1ccccc1)(c1ccccc1)c1ccccc1`, the inhibition constant Ki is over 5100 nM in assay [1], 150 nM in assay [2], 2000 nM in assay [3] and 2.8 nM in assay [4].

As for `CCN1CCC(CNC(=O)[C@H]2CCCN2C(=O)[C@@H]2C[C@@H](O)CN2C(=O)CC(c2ccc(F)cc2)(c2ccc(F)cc2)c2ccc(F)cc2)CC1`, the inhibitory constant (Ki) amounted to 2800 nM in assay [1], 92 nM in assay [2], 580 nM in assay [3] and 0.92 nM in assay [4].

On to `O=C(NCC1CCN(C2CCCC2)CC1)[C@H]1CCCN1C(=O)[C@@H]1C[C@@H](O)CN1C(=O)CC(c1ccc(F)cc1)(c1ccc(F)cc1)c1ccc(F)cc1`, for which the inhibition constant (Ki) in assay [1] worked out at 3200 nM; in assay [2], 48 nM; in assay [3] it was 210 nM; in assay [4], 0.51 nM.

These data come from ChEMBL document CHEMBL1148687, “Identification of a novel 4-aminomethylpiperidine class of M3 muscarinic receptor antagonists and structural insight into their M3 selectivity” (J Med Chem, 2006).
